Laboratory results: ChEMBL document CHEMBL4831539, “Withanolide-Type Steroids from Physalis nicandroides Inhibit HIV Transcription” (J Nat Prod, 2021)

What was measured:
[1] = Selectivity index, ratio of CC50 for human MT2 cells to IC50 for antiviral activity against HIV1 pNL4.3-Luc infected in MT2 cells by transfection assay; type: toxicity, cell-based; details: read-out: Selectivity Index
[2] = Selectivity index, ratio of CC50 for human MT2 cells to IC50 for antiviral activity against VSV envelope pseudotyped HIV infected in MT2 cells by viral entry evaluation assay; type: toxicity, cell-based; details: read-out: Selectivity Index
[3] = Antiviral activity against HIV1 pNL4.3-Luc infected in MT2 cells assessed as luciferase activity measured after 48 hrs by transfection assay; type: functional, cell-based; details: Human immunodeficiency virus 1, MT2, 48 h
How it was run: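 MT-2 cells were electroporated at 260 V, maximum resistance, with an HIV-1 whole-genome luciferase plasmid (pNL4.3-Luc). They were then treated with base-2 serial dilutions from 0.7 to 100 μM in complete RPMI at 37 °C for 48 h. PMA served as the transactivation reference. Cells were lysed and luciferase RLUs read. IC50 came from nonlinear dose–response regression.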

[4] = test system: Human immunodeficiency virus; test: Antiviral activity against VSV envelope pseudotyped HIV infected in MT2 cells assessed as luminescence measured after 48 hrs by viral entry evaluation assay; type: functional, organism-based; details: Human immunodeficiency virus 1, MT2, 48 h
How it was run: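 VSV-G pseudotyped HIV came from 293T cotransfection (calcium phosphate) of envelope-deleted pNL4.3-Luc-RE plus pcDNA3-VSV. MT-2 cells were infected at 100 000 RLUs or 20 ng p24 per well, with base-2 dilutions up to 100 μM, for 48 h at 37 °C, 5% CO2. NL4.3-Ren infections ran in parallel, with an enfuvirtide reference. Luciferase RLUs were read and IC50 obtained by nonlinear regression.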

[5] = Selectivity index, ratio of CC50 for human MT2 cells to IC50 for Anti-HIV activity against HIV; type: toxicity; details: read-out: Selectivity Index
How it was run: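 SI = CC50/IC50. […] CC50 came from mock-infected MT-2 cells under the same conditions, read by CellTiter Glo. Both are means of at least three independent experiments, fitted by nonlinear regression.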

## CC(=O)O[C@H]1C=C([C@H](C)[C@H]2CC(C)=C(C)C(=O)O2)[C@@]2(C)CC[C@H]3[C@@H](C[C@@H](O)[C@]45C=C[C@H](OO4)C(=O)[C@]35C)[C@@]12O
[1]
  selectivity ratio: 1.02
[2]
  selectivity ratio: 1.64
[3]
  IC50: 1970 nM
[4]
  IC50: 3200 nM

## C=C1C(=O)O[C@@H]([C@@H](C)[C@]2(O)C[C@H](OC(C)=O)[C@]3(O)[C@@H]4C[C@H]5O[C@]56CC=CC(=O)[C@]6(C)[C@H]4CC[C@@]32C)C[C@@]1(C)O
[5]
  selectivity ratio: > 8

## C[C@H](Cn1cnc2c(N)ncnc21)OCP(=O)(O)O [TENOFOVIR ANHYDROUS]
[5]
  selectivity ratio: 333

## CC(=O)O[C@H]1C=C([C@H](C)[C@H]2CC(C)=C(C)C(=O)O2)[C@@]2(C)CC[C@H]3[C@@H](C[C@H]4O[C@]45CC=CC(=O)[C@]35C)[C@@]12O
[2]
  selectivity ratio: 2.66
[5]
  selectivity ratio: 10.6

## C=C1C(=O)O[C@@H]([C@@H](C)[C@]2(O)C[C@H](OC(C)=O)[C@]3(O)[C@@H]4C[C@H]5O[C@]56CC=CC(=O)[C@]6(C)[C@H]4CC[C@@]32C)C[C@]1(C)O
[5]
  selectivity ratio: > 5.3

## enfuvirtide
[2]
  selectivity ratio: 66.7
[3]
  IC50: 10 nM
[4]
  IC50: > 1000 nM
